One data set has as its system Hydrogenivirga spp. MraY. Format: biochemical. As to conditions: for IC50: read-out: MraY inhibition IC50.
The next data set deals with C. difficile ATCC 43596. As to the kind of experiment: microbe, parasite or virus in culture. The class given is cell-based, Clostridium difficile. The following applies: for MIC: Clostridioides difficile, ATCC43596, read-out: C. difficile ATCC 43596 MIC.
For a further data set, the target named is T1, E. coli WecA (Escherichia coli, UniProt P0AC78).
T1 sequence (P0AC78 1-367): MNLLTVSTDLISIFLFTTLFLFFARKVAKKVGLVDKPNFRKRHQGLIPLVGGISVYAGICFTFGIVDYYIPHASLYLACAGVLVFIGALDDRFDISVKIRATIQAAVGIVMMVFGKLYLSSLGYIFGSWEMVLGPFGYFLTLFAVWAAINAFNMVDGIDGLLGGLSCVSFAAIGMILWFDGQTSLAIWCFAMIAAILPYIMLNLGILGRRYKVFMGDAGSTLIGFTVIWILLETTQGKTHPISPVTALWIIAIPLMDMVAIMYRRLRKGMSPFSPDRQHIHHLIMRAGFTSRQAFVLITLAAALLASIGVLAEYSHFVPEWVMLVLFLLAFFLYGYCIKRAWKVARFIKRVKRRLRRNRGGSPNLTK
As to the kind of experiment: biochemical. The class given is biochemical.

A further data set deals with T2, M. smegmatis WecA (Mycolicibacterium smegmatis, UniProt A0R211).
T2 sequence (A0R211 1-406): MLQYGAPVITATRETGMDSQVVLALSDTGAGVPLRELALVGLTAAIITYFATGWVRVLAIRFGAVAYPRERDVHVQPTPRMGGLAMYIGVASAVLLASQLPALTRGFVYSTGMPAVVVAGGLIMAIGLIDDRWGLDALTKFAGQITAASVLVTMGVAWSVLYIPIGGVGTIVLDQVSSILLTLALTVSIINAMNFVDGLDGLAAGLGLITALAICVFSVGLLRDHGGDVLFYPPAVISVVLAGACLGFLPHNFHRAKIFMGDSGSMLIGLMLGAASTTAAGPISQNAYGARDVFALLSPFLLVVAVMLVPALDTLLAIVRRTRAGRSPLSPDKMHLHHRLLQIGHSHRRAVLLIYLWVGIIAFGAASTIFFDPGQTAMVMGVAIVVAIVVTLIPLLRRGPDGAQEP
As to the kind of experiment: WecA inhibition assay. The class given is biochemical.

In the next data set the test system is Vero cells. As to the kind of experiment: Vero cell cytotoxicity. Format: cell-based, African green monkey. The gist of the method: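 Vero cells (ATCC CCL-81) grown in flasks, then seeded into 96-well plates in Eagle's minimum essential medium with 10% FBS and penicillin–streptomycin. Test compound stock was 1 mg per 100 μL in PEG 300–water (1/1). Serial dilutions spanning 0.78–200 μg/mL were added, with known-toxicity control compounds on every plate. After incubation, cytotoxicity was read by MTT.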

Another data set relates to sheep blood. As to the kind of experiment: Hemolysis assay. Format: cell-based. The following applies: for IC50: read-out: hemolysis IC50, sheep blood.
For data set [1], the system named is C. difficile (ATCC 43596) spores. Put plainly: C. difficile spore viability / outgrowth assay. The class given is cell-based, Clostridium difficile. As to conditions: 24 h treatment, taurocholate agar.
A short description of another data set: Water solubility. Format: physicochemical.
The subject of data set [2] is Clostridium perfringens (ATCC 13124). As to the kind of experiment: microbe, parasite or virus in culture. As to conditions: ATCC13124, read-out: MIC Clostridium perfringens. The class given is cell-based.
Data set [3] deals with Bacillus subtilis (ATCC 6051). As to the kind of experiment: microbe, parasite or virus in culture. The class given is cell-based. The following applies: ATCC6051, read-out: MIC Bacillus subtilis.
A further data set has as its system Lactobacillus spp. Format: cell-based.
For a further data set, the system named is Staphylococcus aureus. Format: cell-based.
Data set [4] deals with Staphylococcus pneumoniae. Format: cell-based.
The test system of data set [5] is all Gram-negative bacteria tested. The class given is cell-based.
Data set [6] has as its system C. difficile spore outgrowth. As to conditions: high concentrations; cited from earlier work.
For the next data set, the system named is vegetative C. difficile. As to conditions: cited from earlier work.
In another data set the target is T3, M. jannaschii AglH (Methanocaldococcus jannaschii, UniProt Q58513).
T3 sequence (Q58513 1-301): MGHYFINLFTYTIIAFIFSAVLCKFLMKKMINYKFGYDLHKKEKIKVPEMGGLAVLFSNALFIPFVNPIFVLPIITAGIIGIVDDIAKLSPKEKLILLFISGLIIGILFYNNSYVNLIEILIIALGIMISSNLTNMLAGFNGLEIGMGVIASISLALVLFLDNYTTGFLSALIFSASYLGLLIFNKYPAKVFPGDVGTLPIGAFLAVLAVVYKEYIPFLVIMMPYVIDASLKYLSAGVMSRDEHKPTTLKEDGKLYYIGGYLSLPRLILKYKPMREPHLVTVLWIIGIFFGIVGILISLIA
As to the kind of experiment: AglH counterselection assay. Format: biochemical. As to conditions: read-out: AglH inhibition IC50, M. jannaschii AglH.

Converted amounts (≈) assume the structure as drawn. “And” between values parts separate entries of the source, which are not always exact repeats. Equal values may be shown once. “Also recorded” adds a separate entry of the source. Read-outs that look alike come from different tables or passages of the source.

One may read the IC50 as the concentration that gives 50% inhibition. For the compound `CN(CCCN)[C@H](C(=O)O)[C@@H](O[C@@H]1O[C@H](CN)[C@@H](O)[C@H]1O)[C@H]1O[C@@H](n2ccc(=O)[nH]c2=O)C(O)C1O` (stereo partly drawn) [compound 5, FR-900493-5′R,6′S-Diastereomer], the IC50 with Hydrogenivirga spp. MraY is more than 100 µM. In addition, the MIC in the data set with C. difficile ATCC 43596 is more than 25 µg/mL.

On to `CN(CCCN)[C@@H](C(=O)O)[C@@H](O[C@@H]1O[C@H](CN)[C@@H](O)[C@H]1O)[C@H]1O[C@@H](n2ccc(=O)[nH]c2=O)C(O)C1O` (stereo partly drawn) [compound 6, FR-900493-5′R, 6′R-Diastereomer], for which the IC50 with Hydrogenivirga spp. MraY was more than 100 µM. For the same compound, in the data set on C. difficile ATCC 43596, the MIC is more than 25 µg/mL.

Turning to `CN(CCCN)[C@H](C(N)=O)[C@H](O[C@@H]1O[C@H](CN)[C@@H](O)[C@H]1O)[C@H]1O[C@@H](n2ccc(=O)[nH]c2=O)C(O)C1O` (some centres unmarked) [compound 7, FR-900493-Amide], the “WecA inhibitory activity (in words)” value at E. coli WecA was “equal to that of 1”. Further, in the data set with Hydrogenivirga spp. MraY, the “MraY inhibitory activity (in words)” value is reported as “equal to that of 1” and the IC50 was found to be 25 ± 9.67 µM. Also, the MIC in the data set with C. difficile ATCC 43596 is more than 25 µg/mL.

Take `NCCCN[C@H](C(N)=O)[C@H](O[C@@H]1O[C@H](CN)[C@@H](O)[C@H]1O)[C@H]1O[C@@H](n2ccc(=O)[nH]c2=O)C(O)C1O` (some centres unmarked) [compound 8, De N-Methyl FR-900493]: on E. coli WecA, the IC50 is more than 100 µM and the “WecA inhibitory activity (in words)” value is recorded as “completely lost”. Also, in the data set on Hydrogenivirga spp. MraY, the “MraY inhibitory activity (in words)” value is “completely lost” and the IC50 was more than 100 µM. In the data set with C. difficile ATCC 43596, the MIC was more than 25 µg/mL.

The term solubility denotes the dissolved amount per volume that the medium holds. Consider `NC[C@H]1O[C@@H](O[C@@H]([C@H](NCCCC(=O)NCc2ccc(N3CCC(Oc4ccc(OC(F)(F)F)cc4)CC3)cc2)C(N)=O)[C@H]2O[C@@H](n3ccc(=O)[nH]c3=O)C(O)C2O)[C@H](O)[C@@H]1O` (some centres unmarked) [compound 11], for which the “C. difficile ATCC 43596 MIC” value in the data set with C. difficile ATCC 43596 turned out to be 3.25 ± 4.40 µg/mL. The “anti-C. difficile activity in library screen” value in the data set with C. difficile ATCC 43596 was “displayed anti-C. difficile activity”. Besides, the MIC was 3.25 µg/mL (≈ 3.69 µM) in the data set on C. difficile ATCC 43596, 3.1 µg/mL (≈ 3.52 µM) in data set [2] and 1.6 µg/mL (≈ 1.81 µM) in data set [3]. In addition, the IC50 at M. smegmatis WecA worked out at 250 nM; in the data set on Vero cells (Chlorocebus sabaeus, Vero, read-out: Vero cells IC50, cytotoxicity, MTT), 65 ± 4.65 µM; in the data set with sheep blood (listed as UT-17460 (11)) it was 206 ± 4.33 µM. Besides, the “cytotoxicity against Vero cells of 11 relative to 10” value with Vero cells (less cytotoxic than 10) was “approximately 8 times”. Further, in the data set with sheep blood (at 100 μM concentration), the “induction of hemolysis (in words)” value is “does not induce hemolysis”. The “outgrowth of C. difficile spores (in words)” value (shortened to “outgrowth … (in words)”) in data set [1] (2× MIC) is “prevented the outgrowth; also recorded: inhibited the outgrowth”. In addition, the “water solubility of 11 relative to 10” value in “Water solubility” (greater than 10) came to 200 times. Also, the solubility in the data set “Water solubility” (water) turned out to be 22 mg/mL (≈ 24900 µM). Besides, in the data set on Lactobacillus spp., the “growth inhibition of Lactobacillus spp.” value was more than 25.0 µg/mL. Besides, the “growth inhibition of Staphylococcus aureus” value in the data set on Staphylococcus aureus was more than 25.0 µg/mL. Besides, the “growth inhibition of Staphylococcus pneumoniae” value in data set [4] is more than 25.0 µg/mL. Also, in data set [5], the “growth inhibition of all Gram-negative bacteria tested” value is more than 25.0 µg/mL.

`CN(CCCC(=O)NCc1ccc(N2CCC(Oc3ccc(OC(F)(F)F)cc3)CC2)cc1)[C@H](C(N)=O)[C@H](O[C@@H]1O[C@H](CN)[C@@H](O)[C@H]1O)[C@H]1O[C@@H](n2ccc(=O)[nH]c2=O)C(O)C1O` (some centres unmarked) [compound 12]: the “MraY inhibitory activity relative to FR-900493 (1)” value in the data set on Hydrogenivirga spp. MraY is more than 3 fold. Moreover, in the data set with C. difficile ATCC 43596, the “anti-C. difficile activity in library screen” value is recorded as “displayed anti-C. difficile activity” and the MIC is 50 ± 5.81 µg/mL (≈ 55.8 µM).

Usually MIC90 stands for an inhibitory concentration at the 90% level, which refers to growth in some studies and to a panel of isolates in others. With `CCc1c(Cl)c(O)c(Cl)c(O)c1C(=O)O[C@H]1[C@H](O)[C@H](OC)[C@H](OC/C2=C\C=C\C[C@H](O)/C(C)=C/[C@H](CC)[C@@H](O[C@@H]3OC(C)(C)[C@@H](OC(=O)C(C)C)[C@H](O)[C@@H]3O)/C(C)=C/C(C)=C/C[C@@H]([C@@H](C)O)OC2=O)O[C@@H]1C` [fidaxomicin], the “concentration inhibiting C. difficile spore outgrowth” value in data set [6] was 4.0 to 14 µg/mL. Moreover, the MIC90 in the data set with vegetative C. difficile was 0.5 µg/mL (≈ 0.473 µM).

On to `CC(=O)NC[C@H]1CN(c2ccc(N3CCOCC3)c(F)c2)C(=O)O1` [linezolid], for which the “outgrowth … (in words)” value in data set [1] (5× MIC) is reported as “did not inhibit the spore outgrowth”.

In the case of `Cc1ncc([N+](=O)[O-])n1CCO` [metronidazole], in [1] (5× MIC), the “outgrowth … (in words)” value is “did not inhibit the spore outgrowth”.

`CN[C@H](CC(C)C)C(=O)N[C@H]1C(=O)N[C@@H](CC(N)=O)C(=O)N[C@H]2C(=O)N[C@H]3C(=O)N[C@H](C(=O)N[C@H](C(=O)O)c4cc(O)cc(O)c4-c4cc3ccc4O)[C@H](O)c3ccc(c(Cl)c3)Oc3cc2cc(c3O[C@@H]2O[C@H](CO)[C@@H](O)[C@H](O)[C@H]2O[C@H]2C[C@](C)(N)[C@H](O)[C@H](C)O2)Oc2ccc(cc2Cl)[C@H]1O` [vancomycin, reference compound]: the IC50 on E. coli WecA and in the data set on Hydrogenivirga spp. MraY was more than 50 µM throughout. Moreover, in the data set with C. difficile ATCC 43596, the MIC amounted to 2.5 µg/mL (≈ 1.73 µM). The “outgrowth … (in words)” value in data set [1] (5× MIC) is given as “did not inhibit the spore outgrowth”.

As to tunicamycin [reference compound], in the data set on C. difficile ATCC 43596, the “C. difficile ATCC 43596 MIC” value is >25.0 µg/mL and >50.0 µg/mL. Besides, the IC50 on M. jannaschii AglH amounted to 13.3 ± 8.1 µM; with sheep blood it was 15 ± 7.83 µM.

The record behind these values is article PMC5830699 (ACS Omega, 2018).
